{"source": "ChEMBL document CHEMBL4196126", "about": "“Optimization of 3-Pyrimidin-4-yl-oxazolidin-2-ones as Orally Bioavailable and Brain Penetrant Mutant IDH1 Inhibitors” (ACS Med Chem Lett, 2018)", "key": {"[1]": {"experiment": "Intrinsic clearance in rat liver microsomes at 1 uM in presence of NADPH by LC-MS/MS analysis", "type": "ADME, microsome", "settings": "read-out: CLH"}, "[2]": {"molecular_target": "T1, Isocitrate dehydrogenase [NADP] cytoplasmic (Homo sapiens, UniProt O75874, R132H)", "T1 sequence (O75874 2-414 R132H limits assumed)": "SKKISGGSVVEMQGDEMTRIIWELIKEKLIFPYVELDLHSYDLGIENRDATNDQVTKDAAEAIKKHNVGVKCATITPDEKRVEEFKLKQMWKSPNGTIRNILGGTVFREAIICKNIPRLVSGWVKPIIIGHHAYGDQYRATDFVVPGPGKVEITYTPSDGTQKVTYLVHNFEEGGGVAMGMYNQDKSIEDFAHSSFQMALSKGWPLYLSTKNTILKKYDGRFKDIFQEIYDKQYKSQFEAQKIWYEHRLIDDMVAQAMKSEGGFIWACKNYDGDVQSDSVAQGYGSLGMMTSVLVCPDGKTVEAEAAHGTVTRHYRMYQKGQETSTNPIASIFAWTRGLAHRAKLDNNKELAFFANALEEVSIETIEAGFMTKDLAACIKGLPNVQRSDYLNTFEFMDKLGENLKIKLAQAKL", "experiment": "Inhibition of IDH1 R132H mutant (unknown origin) expressed in HCT116 cells assessed as reduction in 2-HG levels after 48 hrs by LC-MS/MS analysis", "type": "cell-based"}, "[3]": {"molecular_target": "T1, Isocitrate dehydrogenase [NADP] cytoplasmic", "experiment": "Inhibition of IDH1 R132H mutant (unknown origin) using alphaKG as substrate in presence of NADPH by LC-MS/MS analysis"}, "[4]": {"experiment": "Intrinsic clearance in mouse liver microsomes", "type": "ADME, microsome", "settings": "read-out: CLH"}, "[5]": {"experiment": "Clearance in Sprague-Dawley rat plasma at 1 mg/kg, iv or 10 mg/kg, po by mass spectrometry based HPLC method", "type": "ADME, organism-based", "in_short": "(§1)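 Rats and mice received a single 1 mg/kg intravenous dose and a 10 mg/kg oral dose. Plasma clearance was taken from the intravenous arm. Oral AUC and oral bioavailability were taken from the oral arm.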"}, "[6]": {"experiment": "AUC in Sprague-Dawley rat at 10 mg/kg, po by mass spectrometry based HPLC method", "type": "ADME, organism-based", "settings": "in vivo", "in_short": "as §1"}, "[7]": {"experiment": "Oral bioavailability in Sprague-Dawley rat at 10 mg/kg by mass spectrometry based HPLC method", "type": "ADME, organism-based", "settings": "in vivo", "in_short": "as §1"}, "[8]": {"experiment": "Solubility of the compound at pH 6.8", "type": "physicochemical", "settings": "buffer"}, "[9]": {"experiment": "Clearance in C57BL/6 mouse plasma at 1 mg/kg, iv or 10 mg/kg, po by mass spectrometry based HPLC method", "type": "ADME, organism-based", "in_short": "as §1"}, "[10]": {"experiment": "AUC in C57BL/6 mouse at 10 mg/kg, po by mass spectrometry based HPLC method", "type": "ADME, organism-based", "settings": "in vivo", "in_short": "as §1"}, "[11]": {"experiment": "Oral bioavailability in C57BL/6 mouse at 10 mg/kg by mass spectrometry based HPLC method", "type": "ADME, organism-based", "settings": "in vivo", "in_short": "as §1"}, "[12]": {"molecular_target": "Isocitrate dehydrogenase [NADP] cytoplasmic (Homo sapiens, UniProt O75874)", "sequence (O75874 whole entry)": "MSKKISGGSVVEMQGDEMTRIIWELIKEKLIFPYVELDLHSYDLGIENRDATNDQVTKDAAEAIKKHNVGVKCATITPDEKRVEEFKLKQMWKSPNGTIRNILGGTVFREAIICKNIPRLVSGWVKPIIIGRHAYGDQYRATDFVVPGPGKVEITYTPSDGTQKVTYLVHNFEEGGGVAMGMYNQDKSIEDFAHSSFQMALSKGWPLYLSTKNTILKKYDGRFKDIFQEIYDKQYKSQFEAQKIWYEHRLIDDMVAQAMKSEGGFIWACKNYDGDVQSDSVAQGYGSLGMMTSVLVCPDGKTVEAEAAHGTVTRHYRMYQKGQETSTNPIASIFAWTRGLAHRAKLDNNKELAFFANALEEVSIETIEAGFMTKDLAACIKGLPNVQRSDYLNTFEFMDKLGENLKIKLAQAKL", "experiment": "Inhibition of wild-type IDH1 (unknown origin) assessed as NADPH production using isocitrate as substrate by fluorescence assay"}, "[13]": {"molecular_target": "T1, Isocitrate dehydrogenase [NADP] cytoplasmic", "experiment": "Inhibition of IDH1 R132H mutant (unknown origin) assessed as NADPH consumption using alpha-ketoglutarate as substrate by fluorescence assay"}, "[14]": {"molecular_target": "Isocitrate dehydrogenase [NADP] cytoplasmic (Homo sapiens, UniProt O75874, R132C)", "sequence (O75874 2-414 R132C limits assumed)": "as the sequence (O75874 2-414 R132H limits assumed) above, with H131C counted along it", "experiment": "Inhibition of IDH1 R132C mutant (unknown origin) assessed as NADPH consumption using alpha-ketoglutarate as substrate by fluorescence assay"}, "[15]": {"species_on_record": "Homo sapiens", "experiment": "Selectivity ratio of IC50 for wild-type IDH1 (unknown origin) to IC50 for IDH1 R132H mutant (unknown origin)"}, "[16]": {"species_on_record": "Homo sapiens", "experiment": "Selectivity ratio of IC50 for wild-type IDH1 (unknown origin) to IC50 for IDH1 R132C mutant (unknown origin)"}, "[17]": {"tested_on": "Mus musculus", "experiment": "Time at which unbound plasma concentration stays above cellular IDH1 R132H mutant inhibitory IC50 in HSD athymic nude mouse xenografted with human HCT116 cells", "type": "ADME, organism-based", "settings": "in vivo", "in_short": "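After a single 150 mg/kg oral dose in HCT116-IDH1 R132H/+ xenograft mice, unbound plasma concentration was estimated from total plasma levels corrected by mouse plasma protein binding. It was then followed over time against the HCT116-IDH1 R132H/+ cellular IC50.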"}, "[18]": {"tested_on": "Mus musculus", "experiment": "In vivo inhibition of IDH1 R132H mutant in HSD athymic nude mouse tumor xenografted with human HCT116 cells assessed as reduction in 2-HG level at 150 mg/kg, po measured 16 to 24 hrs post dose by LC-MS/MS analysis relative to control", "type": "functional", "settings": "HCT-116, po", "in_short": "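Mice bearing HCT116-IDH1 R132H/+ xenograft tumors received a single 150 mg/kg oral dose. 2-HG was measured in tumor tissue and expressed as percent inhibition relative to vehicle-treated tumors over a 16−24 h post-dose window. Plasma drug concentrations were measured alongside.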"}, "[19]": {"experiment": "Ratio of AUC in Sprague-Dawley rat brain to plasma at 1 mg/kg, iv or 10 mg/kg, po", "type": "ADME, organism-based", "settings": "read-out: Ratio AUC"}, "[20]": {"experiment": "Plasma protein binding in rat plasma at 5 uM after 4 hrs by rapid equilibrium dialysis based LC/MS/MS method"}, "[21]": {"experiment": "Plasma protein binding in mouse plasma at 5 uM after 4 hrs by rapid equilibrium dialysis based LC/MS/MS method"}, "[22]": {"experiment": "Intrinsic clearance in human liver microsomes", "type": "ADME, microsome", "settings": "read-out: CLH"}}, "data": [{"smiles": "C[C@H](Nc1nccc(N2C(=O)OC[C@@H]2[C@H](C)F)n1)c1cn(-c2ccc(Cl)cc2)cn1", "values": [{"measurement": "microsomal CLint at 1 µM", "setting": "[1]", "result": 148, "unit": "µL/min/mg"}]}, {"smiles": "CC[C@H]1COC(=O)N1c1nc(N[C@@H](C)c2cn(-c3ccc(Cl)cc3)cn2)ncc1F", "values": [{"measurement": "IC50", "setting": "[2]", "result": 0.013, "unit": "µM"}, {"measurement": "microsomal CLint at 1 µM", "setting": "[1]", "result": 448, "unit": "µL/min/mg"}]}, {"smiles": "CC(C)[C@H]1COC(=O)N1c1ccnc(N[C@@H](C)c2nc(-c3ccccc3Cl)no2)n1", "values": [{"measurement": "IC50", "setting": "[3]", "result": 0.61, "unit": "µM"}, {"measurement": "microsomal CLint at 1 µM", "setting": "[1]", "result": 924, "unit": "µL/min/mg"}]}, {"smiles": "C[C@H](Nc1nccc(N2C(=O)OC[C@@H]2CF)n1)c1cn(-c2ccc(C(F)(F)F)cc2)cn1", "values": [{"measurement": "IC50", "setting": "[2]", "result": 0.039, "unit": "µM"}, {"measurement": "microsomal CLint at 1 µM", "setting": "[1]", "result": "7 to 7.7", "unit": "µL/min/mg"}, {"measurement": "microsomal CLint", "setting": "[4]", "result": 11, "unit": "µL/min/mg"}, {"measurement": "clearance", "setting": "[5]", "result": 2.6, "unit": "mL/min/kg"}, {"measurement": "AUC", "setting": "[6]", "result": 180, "unit": "µM·h"}, {"measurement": "bioavailability", "setting": "[7]", "result": 127, "unit": "%"}, {"measurement": "solubility", "setting": "[8]", "result": 124, "unit": "µM"}, {"measurement": "clearance", "setting": "[9]", "result": 5, "unit": "mL/min/kg"}, {"measurement": "AUC", "setting": "[10]", "result": 172, "unit": "µM·h"}, {"measurement": "bioavailability", "setting": "[11]", "result": 149, "unit": "%"}, {"measurement": "IC50", "setting": "[12]", "result": 2.52, "unit": "µM"}, {"measurement": "IC50", "setting": "[13]", "result": 0.021, "unit": "µM"}, {"measurement": "IC50", "setting": "[14]", "result": 0.045, "unit": "µM"}, {"measurement": "Ratio IC50", "setting": "[15]", "result": "50 to 100"}, {"measurement": "Ratio IC50", "setting": "[16]", "result": "50 to 100"}, {"measurement": "Time", "setting": "[17]", "result": 24, "unit": "h"}, {"measurement": "inhibition in vivo at 150 mg/kg", "setting": "[18]", "result": "> 90", "unit": "%"}, {"measurement": "Kp", "setting": "[19]", "result": 0.17}, {"measurement": "PPB at 4 h, 5 µM", "setting": "[20]", "result": 0.98}, {"measurement": "PPB at 4 h, 5 µM", "setting": "[21]", "result": 0.98}]}, {"smiles": "CC(Nc1nccc(N2CCOC2=O)n1)c1ncc(Oc2ccc(F)cc2)cn1", "note": "(racemic)", "values": [{"measurement": "IC50", "setting": "[3]", "result": 8.8, "unit": "µM"}, {"measurement": "microsomal CLint at 1 µM", "setting": "[1]", "result": 35, "unit": "µL/min/mg"}]}, {"smiles": "C[C@H](Nc1ncc(F)c(N2C(=O)OC[C@@H]2[C@@H](C)F)n1)c1cn(-c2ccc(Cl)cc2)cn1", "values": [{"measurement": "IC50", "setting": "[2]", "result": 0.24, "unit": "µM"}, {"measurement": "microsomal CLint at 1 µM", "setting": "[1]", "result": 237, "unit": "µL/min/mg"}]}, {"smiles": "C[C@H](Nc1ncc(F)c(N2CCOC2=O)n1)c1cn(-c2ccc(Cl)cc2)cn1", "values": [{"measurement": "IC50", "setting": "[2]", "result": 0.5, "unit": "µM"}, {"measurement": "microsomal CLint at 1 µM", "setting": "[1]", "result": 34, "unit": "µL/min/mg"}, {"measurement": "microsomal CLint", "setting": "[4]", "result": 73, "unit": "µL/min/mg"}, {"measurement": "microsomal CLint", "setting": "[22]", "result": 59, "unit": "µL/min/mg"}]}, {"smiles": "C[C@H](Nc1ncc(F)c(N2C(=O)OC[C@@H]2CF)n1)c1cn(-c2ccc(Cl)cc2)cn1", "values": [{"measurement": "IC50", "setting": "[2]", "result": 0.024, "unit": "µM"}, {"measurement": "microsomal CLint at 1 µM", "setting": "[1]", "result": 28, "unit": "µL/min/mg"}]}, {"smiles": "CC(C)[C@H]1COC(=O)N1c1ccnc(N[C@@H](C)c2nc(-c3ccc(Cl)cc3)no2)n1", "values": [{"measurement": "microsomal CLint at 1 µM", "setting": "[1]", "result": 302, "unit": "µL/min/mg"}]}, {"smiles": "C[C@H](Nc1nccc(N2C(=O)OC[C@@H]2[C@H](C)F)n1)c1cn(-c2ccc(C(F)F)cc2)cn1", "values": [{"measurement": "clearance", "setting": "[5]", "result": 20, "unit": "mL/min/kg"}, {"measurement": "AUC", "setting": "[6]", "result": 15, "unit": "µM·h"}, {"measurement": "bioavailability", "setting": "[7]", "result": 82, "unit": "%"}, {"measurement": "solubility", "setting": "[8]", "result": 422, "unit": "µM"}, {"measurement": "Kp", "setting": "[19]", "result": "< 0.1"}, {"measurement": "PPB at 4 h, 5 µM", "setting": "[20]", "result": 0.95}, {"measurement": "PPB at 4 h, 5 µM", "setting": "[21]", "result": 0.92}]}, {"smiles": "C[C@H](Nc1nccc(N2C(=O)OC[C@@H]2CF)n1)c1cn(-c2ccc(Cl)cc2)cn1", "values": [{"measurement": "IC50", "setting": "[2]", "result": 0.03, "unit": "µM"}, {"measurement": "microsomal CLint at 1 µM", "setting": "[1]", "result": 75, "unit": "µL/min/mg"}]}, {"smiles": "C[C@H](Nc1ncc(F)c(N2C(=O)OC(C)(C)C2(C)C)n1)c1nc(-c2ccc(Cl)cc2)no1", "values": [{"measurement": "microsomal CLint at 1 µM", "setting": "[1]", "result": 170, "unit": "µL/min/mg"}]}, {"smiles": "C[C@H](Nc1ncc(F)c(N2C(=O)OC[C@@H]2[C@H](C)F)n1)c1cn(-c2ccc(Cl)cc2)cn1", "values": [{"measurement": "IC50", "setting": "[2]", "result": 0.022, "unit": "µM"}, {"measurement": "microsomal CLint at 1 µM", "setting": "[1]", "result": 272, "unit": "µL/min/mg"}]}, {"smiles": "CC(C)[C@H]1COC(=O)N1c1ccnc(N[C@@H](C)c2cn(-c3ccc(Cl)cc3)cn2)n1", "values": [{"measurement": "IC50", "setting": "[2]", "result": 0.015, "unit": "µM"}, {"measurement": "microsomal CLint at 1 µM", "setting": "[1]", "result": 489, "unit": "µL/min/mg"}]}, {"smiles": "C[C@H](Nc1ncc(F)c(N2C(=O)OC[C@@H]2C)n1)c1cn(-c2ccc(Cl)cc2)cn1", "values": [{"measurement": "IC50", "setting": "[2]", "result": 0.047, "unit": "µM"}, {"measurement": "microsomal CLint at 1 µM", "setting": "[1]", "result": "101 to 103", "unit": "µL/min/mg"}, {"measurement": "clearance", "setting": "[5]", "result": 17, "unit": "mL/min/kg"}, {"measurement": "AUC", "setting": "[6]", "result": 14, "unit": "µM·h"}, {"measurement": "bioavailability", "setting": "[7]", "result": 67, "unit": "%"}]}, {"smiles": "CC(C)[C@H]1COC(=O)N1c1ccnc(N[C@@H](C)c2ncc(Oc3ccc(F)cc3)cn2)n1", "values": [{"measurement": "IC50", "setting": "[3]", "result": 0.039, "unit": "µM"}, {"measurement": "microsomal CLint at 1 µM", "setting": "[1]", "result": 238, "unit": "µL/min/mg"}]}]}
